Measured values published in ChEMBL document CHEMBL3091413, “Fine molecular tuning at position 4 of 2H-chromen-2-one derivatives in the search of potent and selective monoamine oxidase B inhibitors” (Eur J Med Chem, 2013).

Key:
[1] = target: T1, MAO-A (amine oxidase [flavin-containing] A) (Rattus norvegicus, UniProt P21396); experiment: Inhibition of Sprague-Dawley rat MAO-A using Kynuramine as substrate assessed as formation of 4-hydroxyquinoline at 10 uM preincubated for 5 mins prior to substrate addition measured for 5 mins by spectrophotometry; conditions: rat MAO-A enzyme preparation, probe kynuramine
T1 sequence (P21396 whole entry): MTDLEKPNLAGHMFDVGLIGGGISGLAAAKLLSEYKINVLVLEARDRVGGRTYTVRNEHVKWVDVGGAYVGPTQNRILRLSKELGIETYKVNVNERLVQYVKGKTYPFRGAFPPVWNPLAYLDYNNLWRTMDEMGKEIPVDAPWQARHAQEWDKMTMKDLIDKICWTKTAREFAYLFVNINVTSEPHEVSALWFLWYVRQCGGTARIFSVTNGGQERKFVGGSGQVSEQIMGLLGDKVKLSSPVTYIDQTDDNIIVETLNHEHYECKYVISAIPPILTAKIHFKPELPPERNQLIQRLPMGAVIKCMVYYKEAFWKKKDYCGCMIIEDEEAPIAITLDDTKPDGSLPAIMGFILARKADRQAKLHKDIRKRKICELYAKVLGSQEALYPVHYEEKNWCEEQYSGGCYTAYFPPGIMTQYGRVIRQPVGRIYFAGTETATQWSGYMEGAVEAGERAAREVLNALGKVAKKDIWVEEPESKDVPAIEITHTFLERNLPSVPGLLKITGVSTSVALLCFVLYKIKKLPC

[2] = target: T2, Amine oxidase [flavin-containing] B (Rattus norvegicus, UniProt P19643); experiment: Inhibition of Sprague-Dawley rat MAO-B using Kynuramine as substrate assessed as formation of 4-hydroxyquinoline preincubated for 5 mins prior to substrate addition measured for 5 mins by spectrophotometry
T2 sequence (P19643 whole entry): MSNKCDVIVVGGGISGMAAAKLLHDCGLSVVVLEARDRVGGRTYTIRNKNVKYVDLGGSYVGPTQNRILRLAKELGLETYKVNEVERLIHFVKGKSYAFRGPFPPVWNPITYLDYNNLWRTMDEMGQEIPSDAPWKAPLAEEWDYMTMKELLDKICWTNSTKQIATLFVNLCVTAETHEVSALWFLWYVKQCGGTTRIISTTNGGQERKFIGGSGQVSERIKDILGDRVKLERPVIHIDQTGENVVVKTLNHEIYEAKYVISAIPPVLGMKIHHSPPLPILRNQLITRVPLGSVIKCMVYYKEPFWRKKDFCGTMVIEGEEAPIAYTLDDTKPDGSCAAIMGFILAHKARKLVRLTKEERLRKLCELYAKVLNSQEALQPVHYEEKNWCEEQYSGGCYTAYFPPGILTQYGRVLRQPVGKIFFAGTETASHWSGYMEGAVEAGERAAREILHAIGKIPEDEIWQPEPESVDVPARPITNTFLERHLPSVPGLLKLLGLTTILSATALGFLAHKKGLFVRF

[3] = target: T3, Amine oxidase [flavin-containing] A (Rattus norvegicus, UniProt P21396); experiment: Inhibition of Sprague-Dawley rat MAO-A using Kynuramine as substrate assessed as formation of 4-hydroxyquinoline preincubated for 5 mins prior to substrate addition measured for 5 mins by spectrophotometry
T3 sequence (P21396 whole entry): T1 sequence (P21396 whole entry)
Procedure, shortened: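 Enzyme source: crude brain mitochondrial fraction from male Sprague-Dawley rats (200-250 g), decapitated. Brains were washed in ice-cold isotonic Na2HPO4/KH2PO4 buffer (pH 7.40) with sucrose, fractionated by differential centrifugation, and stored at -40 °C in isotonic phosphate buffer (pH 7.4) with KCl. Kynuramine oxidation to 4-hydroxyquinoline was monitored spectrophotometrically. Values are the mean of two or three independent experiments.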

Rattus norvegicus = species on record: Rattus norvegicus; experiment: Selectivity ratio for Sprague-Dawley rat MAO-B to Sprague-Dawley rat MAO-A
Procedure, shortened: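 Selectivity index is pIC50 MAO-B minus pIC50 MAO-A (ΔpIC50), from the rat brain mitochondrial kynuramine assay.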

| Structure (SMILES) | inhibition at 5 min, 10 µM [1] | IC50 ([2]; read-out: pIC50 (converted)) | IC50 [3] | Selectivity ratio (Rattus norvegicus) | IC50 ([2]; read-out: IC50) |
| --- | --- | --- | --- | --- | --- |
| CSCOc1cc(=O)oc2cc(OCc3cccc(Cl)c3)ccc12 | 8.6% | 316 nM |  |  |  |
| O=c1cc(CN2CCCC2)c2ccc(OCc3cccc(Cl)c3)cc2o1 | 16% | 1700 nM |  |  |  |
| O=c1cc(O)c2ccc(OCc3ccccc3)cc2o1 | 2% | 9120 nM |  |  |  |
| COCOc1cc(=O)oc2cc(OCc3cccc(Cl)c3)ccc12 | 23% | 100 nM |  |  |  |
| CCNc1cc(=O)oc2cc(OCc3cccc(Cl)c3)ccc12 |  | 28.2 nM | 9330 nM |  |  |
| CN(C)C(=O)COc1cc(=O)oc2cc(OCc3cccc(Cl)c3)ccc12 | 10% | 501 nM |  |  |  |
| O=c1cc(Nc2ccccc2)c2ccc(OCc3cccc(Cl)c3)cc2o1 | 0% | 9770 nM |  |  |  |
| COc1cc(=O)oc2cc(OCc3cccc(F)c3)ccc12 | 49% | 36.3 nM |  |  |  |
| O=C(COc1cc(=O)oc2cc(OCc3cccc(Cl)c3)ccc12)N1CCCCC1 | 9% | 38900 nM |  |  |  |
| O=c1cc(Cl)c2ccc(OCc3cccc(Cl)c3)cc2o1 |  | 20.9 nM | 8910 nM |  |  |
| O=c1cc(CCl)c2ccc(OCc3cccc(Cl)c3)cc2o1 | 21% | 43.7 nM |  |  |  |
| CCOC(=O)c1cc(=O)oc2cc(OCc3cccc(Cl)c3)ccc12 | 4.4% | 417 nM |  |  |  |
| O=c1cc(CO)c2ccc(OCc3cccc(Cl)c3)cc2o1 |  | 5.25 nM | 10200 nM |  |  |
| N#Cc1cc(=O)oc2cc(OCc3cccc(Cl)c3)ccc12 | 23% | 102 nM |  |  |  |
| CCOc1cc(=O)oc2cc(OCc3ccccc3)ccc12 | 0% | 759 nM |  |  |  |
| COc1cc(=O)oc2cc(OCc3ccccc3)ccc12 | 22% | 100 nM |  |  |  |
| O=c1cc(/C=N/O)c2ccc(OCc3cccc(Cl)c3)cc2o1 | 48% | 219 nM |  |  |  |
| COc1cc(=O)oc2cc(OCc3cccc(Cl)c3)ccc12 |  | 7.76 nM | 11700 nM |  |  |
| CCc1cc(=O)oc2cc(OCc3cccc(Cl)c3)ccc12 | 48% | 28.8 nM |  |  |  |
| CCOC(=O)Nc1cc(=O)oc2cc(OCc3cccc(Cl)c3)ccc12 | 21% | 589 nM |  |  |  |
| O=c1cc(CO)c2ccc(OCc3cccc(Br)c3)cc2o1 | 49% | 14.1 nM |  |  |  |

| Structure (SMILES) | inhibition at 5 min, 10 µM [1] | IC50 ([2]; read-out: pIC50 (converted)) | IC50 [3] | Selectivity ratio (Rattus norvegicus) | IC50 ([2]; read-out: IC50) |
| --- | --- | --- | --- | --- | --- |
| CNc1cc(=O)oc2cc(OCc3cccc(Cl)c3)ccc12 |  | 8.71 nM | 4070 nM |  |  |
| CC(=O)COc1cc(=O)oc2cc(OCc3cccc(Cl)c3)ccc12 | 22% | 26.9 nM |  |  |  |
| CCOc1cc(=O)oc2cc(OCc3cccc(F)c3)ccc12 | 25% | 263 nM |  |  |  |
| O=C(O)COc1cc(=O)oc2cc(OCc3cccc(Cl)c3)ccc12 | 0% |  |  |  |  |
| O=c1cc(Oc2ccccc2)c2ccc(OCc3cccc(Cl)c3)cc2o1 | 0% | 4070 nM |  |  |  |
| CC(=O)Nc1cc(=O)oc2cc(OCc3cccc(Cl)c3)ccc12 |  | 38.9 nM | 282 nM |  |  |
| O=Cc1cc(=O)oc2cc(OCc3cccc(Cl)c3)ccc12 | 14% | 52.5 nM |  |  |  |
| CC(C)Oc1cc(=O)oc2cc(OCc3cccc(Cl)c3)ccc12 | 3% | 24500 nM |  |  |  |
| CCCOc1cc(=O)oc2cc(OCc3cccc(Cl)c3)ccc12 | 5.3% | 61.7 nM |  |  |  |
| NC(=O)COc1cc(=O)oc2cc(OCc3cccc(Cl)c3)ccc12 |  | 3.31 nM | 24000 nM | 7240 | 3.1 nM |
| CN(C)Cc1cc(=O)oc2cc(OCc3cccc(Cl)c3)ccc12 | 5.7% |  |  |  |  |
| O=c1cc(CCl)c2ccc(OCc3cccc(Br)c3)cc2o1 | 28% | 209 nM |  |  |  |
| CNC(=O)COc1cc(=O)oc2cc(OCc3cccc(Cl)c3)ccc12 | 11% | 33.9 nM |  |  |  |
| CCNC(=O)Nc1cc(=O)oc2cc(OCc3cccc(Cl)c3)ccc12 | 0% |  |  |  |  |
| O=C(O)c1cc(=O)oc2cc(OCc3cccc(Cl)c3)ccc12 | 0% |  |  |  |  |
| CCCCNCc1cc(=O)oc2cc(OCc3cccc(Cl)c3)ccc12 | 1.1% | 447 nM |  |  |  |
| CCCOc1cc(=O)oc2cc(OCc3ccccc3)ccc12 | 0% | 575 nM |  |  |  |
| O=C(COc1cc(=O)oc2cc(OCc3cccc(Cl)c3)ccc12)N1CCOCC1 | 3.2% | 12900 nM |  |  |  |
| Cc1cc(=O)oc2cc(OCc3cccc(Cl)c3)ccc12 |  | 7.41 nM | 5250 nM |  |  |
| CC(O)c1cc(=O)oc2cc(OCc3cccc(Cl)c3)ccc12 (centres undefined) | 22% | 77.6 nM |  |  |  |
| CCCOc1cc(=O)oc2cc(OCc3cccc(Br)c3)ccc12 | 0% | 74.1 nM |  |  |  |

| Structure (SMILES) | inhibition at 5 min, 10 µM [1] | IC50 ([2]; read-out: pIC50 (converted)) | IC50 [3] | Selectivity ratio (Rattus norvegicus) | IC50 ([2]; read-out: IC50) |
| --- | --- | --- | --- | --- | --- |
| CCOc1cc(=O)oc2cc(OCc3cccc(Cl)c3)ccc12 | 2% | 115 nM |  |  |  |
| COc1cc(=O)oc2cc(OCc3cccc(Br)c3)ccc12 | 27% | 5.75 nM |  |  |  |
| CN(C)C(=O)Cc1cc(=O)oc2cc(OCc3cccc(Cl)c3)ccc12 | 0% |  |  |  |  |
| NC(=O)COc1cc(=O)oc2cc(OCc3cccc(Br)c3)ccc12 |  | 8.91 nM | 8910 nM |  |  |
| CCCOc1cc(=O)oc2cc(OCc3cccc(F)c3)ccc12 | 12% | 407 nM |  |  |  |
| CCOC(=O)COc1cc(=O)oc2cc(OCc3cccc(Cl)c3)ccc12 | 0% | 1820 nM |  |  |  |
| CCCNCc1cc(=O)oc2cc(OCc3cccc(Cl)c3)ccc12 | 3.2% | 204 nM |  |  |  |
| Nc1cc(=O)oc2cc(OCc3cccc(Cl)c3)ccc12 |  | 47.9 nM | 4170 nM |  |  |
| O=c1cc(CN2CCOCC2)c2ccc(OCc3cccc(Cl)c3)cc2o1 | 11% | 2290 nM |  |  |  |
| N#CCOc1cc(=O)oc2cc(OCc3cccc(Cl)c3)ccc12 | 17% | 45.7 nM |  |  |  |
| O=c1cc(C(F)(F)F)c2ccc(OCc3cccc(Cl)c3)cc2o1 | 16% | 871 nM |  |  |  |
| O=c1cc(O)c2ccc(OCc3cccc(F)c3)cc2o1 | 0% | 2090 nM |  |  |  |
| CCOc1cc(=O)oc2cc(OCc3cccc(Br)c3)ccc12 | 2.5% | 126 nM |  |  |  |
| CNCc1cc(=O)oc2cc(OCc3cccc(Br)c3)ccc12 | 40% | 11 nM |  |  |  |
| CC(C)Nc1cc(=O)oc2cc(OCc3cccc(Cl)c3)ccc12 | 0% | 7760 nM |  |  |  |
| O=c1cc(O)c2ccc(OCc3cccc(Br)c3)cc2o1 | 0% | 490 nM |  |  |  |
| NC(=O)c1cc(=O)oc2cc(OCc3cccc(Cl)c3)ccc12 | 14% | 234 nM |  |  |  |
| CC(=O)c1cc(=O)oc2cc(OCc3cccc(Cl)c3)ccc12 | 0% | 39.8 nM |  |  |  |
| O=c1cc(O)c2ccc(OCc3cccc(Cl)c3)cc2o1 | 6% | 479 nM |  |  |  |
